Measurements taken from PubChem BioAssay AID651950 (The Scripps Research Institute Molecular Screening Center, 2012).
A number with no mark means an inactive call. The source made the active and inactive calls. No rule for the calls is given here.

Test: Hsp70 transcriptional activators, SAR follow-up, cell-based, HeLa, Hsp70 promoter luciferase, luminescence (AID 651950)
Conditions: HeLa hsp70.1pr-luc reporter; at 99 µM (top of the series)
Outline: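 Read-out: % activation relative to DMSO and MG132 controls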

O=C1NC(=O)C(=C/C=C/c2ccc(Cl)cc2)C(=O)N1
activation: -1.1% (active)

O=C1NC(=O)C(=C/C=C/c2ccc([N+](=O)[O-])cc2)C(=O)N1
activation: -1.1% (active)

O=C1NC(=O)C(=C/C=C/c2ccc(Br)cc2)C(=O)N1
activation: -0.8% (active)

COc1ccc(/C=C/C=C2C(=O)NC(=O)NC2=O)cc1
activation: -1.7% (active)

C=CCN1C(=O)NC(=O)/C(=C/C=C/c2ccccc2)C1=O
activation: -1.7% (active)

O=C1NC(=O)N(Cc2ccccc2)C(=O)/C1=C/C=C/c1ccccc1
activation: -1.2% (active)

O=C1NC(=O)C(=C/C=C/c2ccco2)C(=O)N1
activation: -0.7% (active)

CN(C)c1ccc(/C=C/C=C2C(=O)NC(=O)NC2=O)cc1
activation: 0.4%

O=C1NC(=O)C(=C/C=C/c2cccnc2)C(=O)N1
activation: 22.5%
